pEC50, pIC50, pKi: −log10 of the molar value. Values after ≈ are worked out from the molar mass of the structure shown.
Legend:
[1] = biological target: Histamine H2 receptor (Homo sapiens) (UniProt P25021); test: Displacement of [3H]-tiotidine from human histamine H2 receptor; parameters: concentration or dose not given beside the values; conditions: concentration not given here
Procedure, shortened: (§1)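 Radioligand displacement assays, single determination (n = 1) each: [3H]-mepyramine at H1, [3H]-tiotidine at H2, [3H]-histamine at H4.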

Histamine H3 receptor [2] = biological target: T1, Histamine H3 receptor (Homo sapiens, UniProt Q9Y5N1); test: Displacement of [3H]-RAMH from human histamine H3 receptor
Cytochrome P450 2D6 = Cytochrome P450 2D6 (Homo sapiens, UniProt P10635); test: Inhibition of CYP2D6; format: ADME
[3] = Intrinsic clearance in human liver microsomes; format: ADME, Microsome
Histamine H3 receptor [4] = biological target: T1, Histamine H3 receptor; test: Inverse agonist activity at human recombinant histamine H3 receptor assessed as effect on [35S]GTPgammaS binding; format: functional
[5] = biological target: Histamine H1 receptor (Homo sapiens) (UniProt P35367); test: Displacement of [3H]-mepyramine from human histamine H1 receptor; parameters: concentration or dose not given beside the values; conditions: concentration not given here; procedure, shortened: as §1
Cytochrome P450 2C9 = Cytochrome P450 2C9 (Homo sapiens, UniProt P11712); test: Inhibition of CYP2C9; format: ADME
Cytochrome P450 3A4 = Cytochrome P450 3A4 (Homo sapiens, UniProt P08684); test: Inhibition of CYP3A4; format: ADME
[6] = Lipophilicity, log D of the compound at pH 7.4; format: physicochemical; conditions: buffer
[7] = Intrinsic clearance in rat liver microsomes; format: ADME, Microsome
[8] = biological target: Histamine H4 receptor (Homo sapiens) (UniProt Q9H3N8); test: Displacement of [3H]-histamine from human histamine H4 receptor; parameters: concentration or dose not given beside the values; conditions: concentration not given here; procedure, shortened: as §1
[9] = Aqueous solubility of the compound in 0.05 M phosphate buffer at pH 6.5; format: physicochemical
Histamine H3 receptor [10] = biological target: T1, Histamine H3 receptor; conditions: 3 uM

Sequence of Histamine H1 receptor (Homo sapiens) (P35367 whole entry): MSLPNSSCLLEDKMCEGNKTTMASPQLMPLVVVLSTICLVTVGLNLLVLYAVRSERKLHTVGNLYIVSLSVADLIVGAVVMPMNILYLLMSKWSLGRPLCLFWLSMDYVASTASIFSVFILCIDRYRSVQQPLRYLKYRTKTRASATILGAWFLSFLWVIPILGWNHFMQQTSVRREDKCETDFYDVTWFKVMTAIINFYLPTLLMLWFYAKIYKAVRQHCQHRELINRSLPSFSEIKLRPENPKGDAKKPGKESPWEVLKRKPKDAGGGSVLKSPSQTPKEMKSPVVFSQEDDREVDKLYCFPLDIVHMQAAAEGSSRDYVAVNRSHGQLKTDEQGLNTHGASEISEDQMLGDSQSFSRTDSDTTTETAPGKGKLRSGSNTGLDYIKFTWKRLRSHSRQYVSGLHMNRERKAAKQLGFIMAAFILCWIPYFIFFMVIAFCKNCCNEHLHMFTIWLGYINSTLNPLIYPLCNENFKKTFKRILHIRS
Sequence of Cytochrome P450 2D6 (P10635 whole entry): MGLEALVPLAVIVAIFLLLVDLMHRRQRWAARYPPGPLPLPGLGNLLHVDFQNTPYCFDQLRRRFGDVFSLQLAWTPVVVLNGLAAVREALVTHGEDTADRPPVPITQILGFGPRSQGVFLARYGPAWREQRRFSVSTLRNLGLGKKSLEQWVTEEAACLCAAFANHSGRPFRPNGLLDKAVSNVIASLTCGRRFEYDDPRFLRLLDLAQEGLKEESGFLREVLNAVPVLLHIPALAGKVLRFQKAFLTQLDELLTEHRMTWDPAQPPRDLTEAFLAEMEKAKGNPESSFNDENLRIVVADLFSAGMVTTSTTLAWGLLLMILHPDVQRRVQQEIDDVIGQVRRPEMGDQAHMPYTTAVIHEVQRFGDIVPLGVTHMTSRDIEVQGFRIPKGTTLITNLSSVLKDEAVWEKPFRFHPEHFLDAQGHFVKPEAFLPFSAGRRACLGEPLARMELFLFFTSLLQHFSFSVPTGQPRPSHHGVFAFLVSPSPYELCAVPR
Sequence of Histamine H2 receptor (Homo sapiens) (P25021 whole entry): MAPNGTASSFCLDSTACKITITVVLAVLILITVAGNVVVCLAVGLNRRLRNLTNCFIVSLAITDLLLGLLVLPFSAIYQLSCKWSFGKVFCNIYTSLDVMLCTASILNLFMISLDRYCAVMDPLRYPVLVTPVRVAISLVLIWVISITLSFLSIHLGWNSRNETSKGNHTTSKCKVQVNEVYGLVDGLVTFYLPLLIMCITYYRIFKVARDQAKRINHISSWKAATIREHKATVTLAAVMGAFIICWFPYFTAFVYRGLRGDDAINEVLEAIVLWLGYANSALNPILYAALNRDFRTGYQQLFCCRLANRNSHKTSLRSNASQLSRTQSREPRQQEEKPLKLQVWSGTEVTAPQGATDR
Sequence of Cytochrome P450 2C9 (P11712 whole entry): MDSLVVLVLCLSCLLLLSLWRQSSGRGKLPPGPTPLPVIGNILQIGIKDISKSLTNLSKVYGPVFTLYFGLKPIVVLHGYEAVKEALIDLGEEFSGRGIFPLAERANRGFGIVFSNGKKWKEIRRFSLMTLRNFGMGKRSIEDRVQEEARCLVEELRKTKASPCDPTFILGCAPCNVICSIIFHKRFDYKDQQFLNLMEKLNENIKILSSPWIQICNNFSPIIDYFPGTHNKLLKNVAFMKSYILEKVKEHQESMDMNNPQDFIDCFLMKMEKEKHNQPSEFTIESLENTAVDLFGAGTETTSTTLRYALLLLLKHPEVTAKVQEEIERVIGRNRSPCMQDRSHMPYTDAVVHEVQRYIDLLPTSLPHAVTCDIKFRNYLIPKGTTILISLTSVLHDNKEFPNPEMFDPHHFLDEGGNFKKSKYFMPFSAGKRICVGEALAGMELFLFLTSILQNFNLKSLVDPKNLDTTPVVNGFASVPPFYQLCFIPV
T1 sequence (Q9Y5N1 whole entry): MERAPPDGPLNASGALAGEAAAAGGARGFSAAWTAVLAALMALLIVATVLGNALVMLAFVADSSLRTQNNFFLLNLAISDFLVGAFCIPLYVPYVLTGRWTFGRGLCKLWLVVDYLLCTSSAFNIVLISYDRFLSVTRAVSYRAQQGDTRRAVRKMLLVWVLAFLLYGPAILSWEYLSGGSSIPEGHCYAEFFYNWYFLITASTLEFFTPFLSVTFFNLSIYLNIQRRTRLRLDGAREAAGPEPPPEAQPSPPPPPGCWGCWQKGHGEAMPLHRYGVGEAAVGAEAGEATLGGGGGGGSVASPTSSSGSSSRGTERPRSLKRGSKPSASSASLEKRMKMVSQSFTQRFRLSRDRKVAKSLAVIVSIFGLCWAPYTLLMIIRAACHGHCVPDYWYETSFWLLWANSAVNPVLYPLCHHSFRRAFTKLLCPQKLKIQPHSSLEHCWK
Sequence of Cytochrome P450 3A4 (P08684 whole entry): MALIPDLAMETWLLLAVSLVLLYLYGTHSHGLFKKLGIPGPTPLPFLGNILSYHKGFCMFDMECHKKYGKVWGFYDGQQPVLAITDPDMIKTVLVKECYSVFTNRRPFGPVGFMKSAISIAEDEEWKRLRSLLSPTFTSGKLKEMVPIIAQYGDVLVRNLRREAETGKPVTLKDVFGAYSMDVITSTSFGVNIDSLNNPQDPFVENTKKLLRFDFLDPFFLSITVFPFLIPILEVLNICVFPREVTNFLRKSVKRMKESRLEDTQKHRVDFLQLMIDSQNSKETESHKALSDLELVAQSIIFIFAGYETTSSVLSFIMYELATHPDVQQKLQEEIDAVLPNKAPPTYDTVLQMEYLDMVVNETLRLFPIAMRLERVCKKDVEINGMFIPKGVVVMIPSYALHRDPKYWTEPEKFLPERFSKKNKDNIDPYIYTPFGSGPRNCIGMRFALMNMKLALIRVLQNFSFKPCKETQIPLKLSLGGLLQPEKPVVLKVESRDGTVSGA
Sequence of Histamine H4 receptor (Homo sapiens) (Q9H3N8 whole entry): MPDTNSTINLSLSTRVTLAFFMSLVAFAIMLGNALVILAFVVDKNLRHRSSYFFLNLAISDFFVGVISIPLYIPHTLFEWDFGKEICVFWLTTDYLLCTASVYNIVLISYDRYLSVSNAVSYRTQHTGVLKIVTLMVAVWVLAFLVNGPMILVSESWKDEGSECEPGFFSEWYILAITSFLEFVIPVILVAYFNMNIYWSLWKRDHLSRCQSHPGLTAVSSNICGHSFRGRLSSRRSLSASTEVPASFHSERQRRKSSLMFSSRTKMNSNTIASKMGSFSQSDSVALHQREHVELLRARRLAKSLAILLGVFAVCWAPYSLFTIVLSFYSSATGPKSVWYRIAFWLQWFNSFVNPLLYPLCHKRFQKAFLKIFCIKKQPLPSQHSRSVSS

Row | Compound | inhibition [1] | pKi (Histamine H3 receptor [2]) | pIC50 (Cytochrome P450 2D6) | microsomal CLint [3] | pEC50 (Histamine H3 receptor [4]) | inhibition [5] | pIC50 (Cytochrome P450 2C9) | pIC50 (Cytochrome P450 3A4) | logD [6] | microsomal CLint [7] | inhibition [8] | solubility [9] | inhibition (Histamine H3 receptor [10])
1 | CC(C)N1CCC(Oc2ccc3c(c2)cc2n3CCN(C)C2=O)CC1 | 11% | 7.51 | 4.82 | 1 µL/min/mg | 7.32 | -4% | < 4.30 | < 4.30 | 0.13 | 23 µL/min/mg | 0% | > 455 µg/mL | 
2 | COCCN1CCn2c(cc3cc(OC4CCN(C(C)C)CC4)ccc32)C1=O | 6% | 7.72 |  |  | 7.29 |  |  |  |  |  | 0% |  | 
3 | CC(C)N1CCC(Oc2ccc3[nH]c4c(c3c2)CCNC4=O)CC1 |  | < 5.52 |  |  |  |  |  |  |  |  |  |  | 35%
4 | CC(C)N1CCC(Oc2ccc3c(c2)cc2n3CCN(Cc3ccc(F)cc3)C2=O)CC1 | -3% | 8.15 | 4.46 | 5 µL/min/mg | 7.85 | 17% | < 4.30 | < 4.30 | 2.06 | 17 µL/min/mg | 1% | 382 µg/mL (≈ 877 µM) | 
5 | CC(C)N1CCC(Oc2ccc3c(c2)cc2n3CCN(Cc3ccccn3)C2=O)CC1 | 4% | 8.22 |  |  | 7.85 | 6% |  |  |  |  | -3% |  | 
6 | CC(C)N1CCC(Oc2ccc3c(c2)cc2n3CCN(Cc3ccccc3F)C2=O)CC1 | 6% | 8.22 |  |  | 7.55 | 16% |  |  |  |  | 1% |  | 
7 | C[C@H]1CC[C@H](C)N1CCCOc1ccc2c(c1)cc1n2CCNC1=O | 17% | 7.96 |  |  | 7.62 | 16% |  |  |  |  | 6% |  | 
8 | CC(C)N1CCC(Oc2ccc3c(c2)cc2n3C[C@H](C)NC2=O)CC1 | 26% | 8.22 | < 4.30 | 3 µL/min/mg | 7.85 | -2% | < 4.30 | < 4.30 | 0.23 |  | 15% | > 455 µg/mL | 
9 | CC(C)N1CCC(Oc2ccc3c(c2)cc2n3CCN(CC(F)(F)F)C2=O)CC1 | -6% | 7.47 |  |  | 7.40 | -1% |  |  |  |  | -4% |  | 
10 | CC(C)N1CCC(Oc2ccc3c(c2)cc(C(=O)N2CCC(F)(F)CC2)n3C(C)C)CC1 | -6% | 8.70 | 5.30 | 4 µL/min/mg | 8.70 | 9% | < 4.30 | < 4.30 | 1.67 | 12 µL/min/mg | 7% | > 589 µg/mL | 
11 | CC(C)N1CCC(Oc2ccc3c(c2)cc2n3CCN(Cc3cccnc3)C2=O)CC1 | 3% | 8.30 |  |  | 7.89 | 3% |  |  |  |  | 3% |  | 
12 | CC(C)N1CCC(Oc2cc3cc4n(c3cc2Br)[C@@H](C)CN(CC2CC2)C4=O)CC1 | -3% | 8.70 | < 4.30 | 7 µL/min/mg | 8.70 | 10% | < 4.30 | < 4.30 | 2.32 | 20 µL/min/mg | 1% | 506 µg/mL (≈ 1070 µM) | 
13 | CC(C)N1CCC(Oc2ccc3c(c2)cc2n3C[C@@H](C)NC2=O)CC1 | 13% | 8.05 | < 4.30 | 7 µL/min/mg | 7.34 | 2% | < 4.30 | < 4.30 | 0.28 | 10 µL/min/mg | 7% | 284 µg/mL (≈ 832 µM) | 
14 | CC(C)N1CCC(Oc2ccc3c(c2)cc2n3[C@@H](C)CNC2=O)CC1 | 9% | 7.38 | < 4.30 | 4 µL/min/mg | 7.03 | 11% | < 4.30 | 4.59 | 0.28 |  | 10% | 345 µg/mL (≈ 1010 µM) | 

Source: ChEMBL document CHEMBL1255546, “Discovery of potent and selective histamine H3 receptor inverse agonists based on the 3,4-dihydro-2H-pyrazino[1,2-a]indol-1-one scaffold” (Bioorg Med Chem Lett, 2010)
